Source: ChEMBL document CHEMBL2010721, “Growth inhibition of Mycobacterium smegmatis by prodrugs of deoxyxylulose phosphate reducto-isomerase inhibitors, promising anti-mycobacterial agents” (Eur J Med Chem, 2012)
Converted amounts (≈) assume the structure as drawn. The source made the active and inactive calls. The calls are words filed in the database; no cut-off is given here.

Tests used:
[1] = target: T1, 1-deoxy-D-xylulose 5-phosphate reductoisomerase (Mycobacterium smegmatis (strain ATCC 700084 / mc(2)155)) (UniProt A0QVH7); assay: Inhibition of Mycobacterium smegmatis DSM 43756 ATCC 19420 N-terminal his-tagged DXR expressed in XL1-blue Escherichia coli using NADPH and DXP as substrate at 1 uM […]; details: Mycolicibacterium smegmatis
T1 sequence (whole entry): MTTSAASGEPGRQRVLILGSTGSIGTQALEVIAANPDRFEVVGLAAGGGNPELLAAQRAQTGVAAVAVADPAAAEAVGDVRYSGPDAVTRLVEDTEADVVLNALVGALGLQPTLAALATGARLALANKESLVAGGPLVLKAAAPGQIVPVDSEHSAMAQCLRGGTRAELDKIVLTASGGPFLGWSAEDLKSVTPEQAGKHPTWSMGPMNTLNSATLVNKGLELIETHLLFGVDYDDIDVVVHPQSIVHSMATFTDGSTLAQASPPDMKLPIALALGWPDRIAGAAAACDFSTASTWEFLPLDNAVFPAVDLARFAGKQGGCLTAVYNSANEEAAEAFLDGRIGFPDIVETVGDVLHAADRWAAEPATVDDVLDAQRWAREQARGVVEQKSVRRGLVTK

[2] = system: Escherichia coli; assay: Antimycobacterial activity against Escherichia coli at 400 nmol/disc after 24 hrs by paper disc diffusion method; type: functional, organism-based
[3] = system: Escherichia coli; assay: Inhibition of Escherichia coli DXR at 1 uM
[4] = system: Mycolicibacterium smegmatis; assay: Antimycobacterial activity against Mycobacterium smegmatis at 400 nmol/disc after 24 hrs by paper disc diffusion method; type: functional
Method in brief: (§1)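 M. smegmatis (grown at 37 °C) was spread from a tenfold-diluted overnight culture on agar plates containing yeast extract, malt extract, CaCO₃ and glucose. Compounds were dissolved at 100 mM in DMSO or water, and 4 µL was put on each 6 mm disc. Isoniazid was dissolved at 7.5 mM, and 2 µL was put on each disc. Inhibition zones were read after 24 h at 37 °C.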

[5] = system: Mycolicibacterium smegmatis; assay: Antimycobacterial activity against Mycobacterium smegmatis assessed as viability at 20 uM after 5 to 12 hrs by resazurin test; type: functional, organism-based
Method in brief: (§2)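 A fresh M. smegmatis preculture was adjusted to McFarland 0.5. Then 0.2 mL went into 1.8 mL medium with inhibitor (final isoniazid 10–40 µM; other compound 250–1000 µM), shaken 24 h at 37 °C. Of this, 50 µL was added to 150 µL fresh medium, in duplicate, plus 0.01% resazurin. Plates were kept at 37 °C, and the blue-to-pink change was followed by eye for 12 h, with growth and sterile controls.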

[6] = system: Mycolicibacterium smegmatis; assay: Antimycobacterial activity against Mycobacterium smegmatis at 15 nmol/disc after 24 hrs by paper disc diffusion method; type: functional; method in brief: as §1
[7] = system: Mycolicibacterium smegmatis; assay: Antimycobacterial activity against Mycobacterium smegmatis; type: functional
[8] = system: Mycobacterium tuberculosis; assay: Antimycobacterial activity against Mycobacterium tuberculosis; type: functional
[9] = system: Mycolicibacterium smegmatis; assay: Antimycobacterial activity against Mycobacterium smegmatis assessed as viability at 10 uM after 1 hr by resazurin test; type: functional, organism-based; method in brief: as §2
[10] = target: T2, 1-deoxy-D-xylulose 5-phosphate reductoisomerase (Mycobacterium smegmatis (strain ATCC 700084 / mc(2)155), UniProt A0QVH7); assay: Inhibition of Mycobacterium smegmatis DSM 43756 ATCC 19420 N-terminal his-tagged DXR expressed in XL1-blue Escherichia coli using NADPH and DXP as substrate preincubated for 2 mins […]; design: species or system Mycolicibacterium smegmatis
T2 sequence (A0QVH7 whole entry): T1 sequence (whole entry)
Method in brief: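 N-terminal His-tagged M. smegmatis DXR, Ni²⁺-purified and kept in glycerol/NaCl buffer. Assay at 37 °C in 50 mM Tris/HCl pH 7.5 with 3 mM MgCl₂, 2 mM DTT, 0.15 mM NADPH and 0.5 mM DXP. Enzyme and inhibitor were preincubated 2 min with NADPH, then DXP started the reaction. Initial rates were read as A340 decrease. Inhibitor range was 0.1–0.6 or 0.2–2 µM. IC50 came from residual activity vs log concentration, mean of two determinations.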

[11] = system: Mycolicibacterium smegmatis; assay: Antimycobacterial activity against Mycobacterium smegmatis assessed as viability at 500 uM after 5 hrs by resazurin test; type: functional, organism-based; method in brief: as §2
[12] = system: Mycolicibacterium smegmatis; assay: Antimycobacterial activity against Mycobacterium smegmatis assessed as viability at 250 uM after 15 mins by resazurin test; type: functional, organism-based; method in brief: as §2
[13] = target: T2, 1-deoxy-D-xylulose 5-phosphate reductoisomerase (Mycobacterium smegmatis (strain ATCC 700084 / mc(2)155), UniProt A0QVH7); assay: Inhibition of Mycobacterium smegmatis DXR; design: species or system Mycolicibacterium smegmatis
Method in brief: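 His-tagged M. smegmatis DXR (N-terminal tag, expressed in E. coli, Ni2+ column purified) was pre-incubated with inhibitor and 0.15 mM NADPH for 2 min at 37 °C in 50 mM Tris/HCl pH 7.5, 3 mM MgCl2, 2 mM DTT. Reaction started with 0.5 mM DXP; initial rates from NADPH absorbance decrease at 340 nm. IC50 from residual activity versus log inhibitor concentration; mean of two independent determinations.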

In the case of `CCCC(=O)OCOP(=O)(CCCN(O)C(C)=O)OCOC(=O)CCC`, the inhibition [1] is reported as “inactive”, the “growth inhibition (GI)” value [2] is reported as “inactive” and the inhibition [3] is reported as “inactive”. The “growth inhibition (GI)” value [4] was “inactive”.

In the case of `NNC(=O)c1ccncc1` [ISONIAZID], the “growth inhibition (GI)” value [5] is reported as “inactive”, the “diameter of the inhibition zone (DIZ)” value [6] is reported as 29 mm and the MIC [7] is reported as 10 µM (≈ 1.37 µg/mL). The MIC [8] was 7 µg/mL (≈ 51 µM) and the “growth inhibition (GI)” value [9] was “inactive”.

With `CC(=O)N(O)CCCP(=O)(O)O` [FR-900098] the “growth inhibition (GI)” value [4] was “inactive” and the IC50 [10] was 320 nM.

With `CN(O)C(=O)CCCP(=O)(O)O` the “growth inhibition (GI)” value [4] was “inactive” and the IC50 [10] was 410 nM.

For `O=C(CCCP(=O)(O)O)NO`, the “growth inhibition (GI)” value [4] was “inactive” and the IC50 [10] was 1480 nM.

For `CN(O)C(=O)CCCP(=O)(OCOC(=O)c1ccccc1)OCOC(=O)c1ccccc1`, the “growth inhibition (GI)” value [2] was “inactive”, the MIC [8] was 25 µg/mL (≈ 53.7 µM) and the “diameter of the inhibition zone (DIZ)” value [4] was 11 mm.

With `CCCC(=O)OCOP(=O)(CCCC(=O)NO)OCOC(=O)CCC` the “growth inhibition (GI)” value [2] was “inactive” and the “growth inhibition (GI)” value [4] was “inactive”.

For `CCCC(=O)OCOP(=O)(CCCC(=O)N(C)O)OCOC(=O)CCC`, the “growth inhibition (GI)” value [11] was “Active”, the “growth inhibition (GI)” value [12] was “inactive” and the inhibition [1] was “inactive”. The MIC [7] was 250 µM (≈ 99.3 µg/mL), the “growth inhibition (GI)” value [2] was “inactive” and the inhibition [3] was “inactive”. For the same molecule, the “diameter of the inhibition zone (DIZ)” value [4] was 23 mm.

`CCCC(=O)OCOP(=O)(CCCN(O)C=O)OCOC(=O)CCC` was tested, and the “growth inhibition (GI)” value [2] was “inactive” and the “growth inhibition (GI)” value [4] was “inactive”.

For `CN(O)C(=O)CCCP(=O)(OCOC(=O)C(C)(C)C)OCOC(=O)C(C)(C)C`, the “growth inhibition (GI)” value [2] was “inactive”, the MIC [8] was 50 µg/mL (≈ 118 µM) and the “diameter of the inhibition zone (DIZ)” value [4] was 15 mm.

For `O=CN(O)CCCP(=O)(O)O` [FOSMIDOMYCIN], the IC50 [13] was 80 nM, the “growth inhibition (GI)” value [4] was “inactive” and the IC50 [10] was 510 nM.

With `CC(C)(C)C(=O)OCOP(=O)(CCCC(=O)NO)OCOC(=O)C(C)(C)C` the “growth inhibition (GI)” value [2] was “inactive” and the “growth inhibition (GI)” value [4] was “inactive”.

In the case of `O=C(CCCP(=O)(OCOC(=O)c1ccccc1)OCOC(=O)c1ccccc1)NO`, the “growth inhibition (GI)” value [2] is reported as “inactive” and the “growth inhibition (GI)” value [4] is reported as “inactive”.
